Assay results from ChEMBL document CHEMBL1240522, “Effect of goniothalamin on the development of Ehrlich solid tumor in mice” (Bioorg Med Chem, 2010).
Active and inactive are the calls of the source. The calls are words filed in the database; no cut-off is given here.

Assays:
[1] = Antitumor activity against mouse EAC cells xenografted in BALB/C mouse assessed as inhibition of increase in tumor volume at 50 mg/kg, ip administered every 3 days measured on day 15 relative to control; assay type: functional; conditions: Ehrlich, route intraperitoneal
In short: (§1)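 Ehrlich cells kept as ascites by weekly ip passage of 5 × 10^5 cells in mice. Balb/C mice (n = 8/group) inoculated with 2.5 × 10^6 cells into the right hind footpad. Dosed ip every third day from day 3, vehicle 0.9% saline. Tumour volume taken as plethysmometer paw volume minus basal, every third day to day 15. Reported as % inhibition vs vehicle ± SD; ANOVA.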

[2] = system: OVCAR-3; assay: Cytotoxicity against human OVCAR-3 cells after 48 hrs by sulforhodamine B assay; assay type: functional; conditions: OVCAR-3, 48 h
In short: (§2)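 Cells grown in RPMI 1640 with 5% FBS at 37 °C, 5% CO2, with penicillin/streptomycin. Treated for 48 h with compound in DMSO/RPMI at […]. Fixed with 50% trichloroacetic acid, protein stained with sulforhodamine B and read at 540 nm. TGI (total growth inhibition) obtained by non-linear regression of the concentration–response curves.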

[3] = Antitumor activity against mouse EAC cells xenografted in BALB/C mouse assessed as inhibition of increase in tumor volume at 50 mg/kg, ip administered every 3 days measured on day 10 relative to control; assay type: functional; conditions: Ehrlich, route intraperitoneal; in short: as §1
[4] = system: UACC-62; assay: Cytotoxicity against human UACC62 cells after 48 hrs by sulforhodamine B assay; assay type: functional; conditions: UACC-62, 48 h; in short: as §2
[5] = system: NCI-H460; assay: Cytotoxicity against human NCI-H460 cells after 48 hrs by sulforhodamine B assay; assay type: functional; conditions: NCI-H460, 48 h; in short: as §2
[6] = Cytotoxicity against human PCO3 cells after 48 hrs by sulforhodamine B assay; assay type: functional; conditions: PCO3, 48 h; in short: as §2
[7] = Antitumor activity against mouse EAC cells xenografted in BALB/C mouse assessed as reduction of tumor weight at 50 mg/kg, ip administered every 3 days measured on day 15 relative to control; assay type: functional; conditions: Ehrlich, route intraperitoneal
In short: (§3)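 Ehrlich footpad tumour model in Balb/C mice (n = 8/group, 2.5 × 10^6 cells) with ip dosing every third day from day 3 in 0.9% saline. Mice sacrificed on day 15 and both hind paws weighed. Relative tumour weight = (tumour paw − healthy paw weight)/body weight. Reported as % inhibition vs vehicle ± SD; ANOVA.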

[8] = system: Mus musculus; assay: Acute toxicity in BALB/C mouse assessed as mortality at up to 300 mg/kg, ip after 4 hrs; assay type: organism-based; design: dose 300 mg/kg, route intraperitoneal; conditions: in vivo
In short: (§4)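 Balb/C mice (20–35 g) dosed intraperitoneally at 50, 100 and 300 mg/kg. Observed for 4 h, then daily for 14 days, for body weight loss, locomotion, behaviour (agitation, lethargy), respiration, salivation, tearing eyes, cyanosis and mortality.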

[9] = system: U-251; assay: Cytotoxicity against human U251 cells after 48 hrs by sulforhodamine B assay; assay type: functional; conditions: U-251, 48 h; in short: as §2
[10] = system: Mus musculus; assay: Acute toxicity in BALB/C mouse assessed as reduction of body weight at up to 50 mg/kg, ip after 15 days; assay type: organism-based; design: dose 50 mg/kg, route intraperitoneal; conditions: in vivo, 360 h; in short: as §4
[11] = system: 786-0; assay: Cytotoxicity against human 786-0 cells after 48 hrs by sulforhodamine B assay; assay type: functional; conditions: 786-0, 48 h; in short: as §2
[12] = system: HT-29; assay: Cytotoxicity against human HT-29 cells after 48 hrs by sulforhodamine B assay; assay type: functional; conditions: HT-29, 48 h; in short: as §2
[13] = Cytotoxicity against human NCI-ADR-RES cells after 48 hrs by sulforhodamine B assay; assay type: functional; in short: as §2
[14] = system: MCF7; assay: Cytotoxicity against human MCF7 cells after 48 hrs by sulforhodamine B assay; assay type: functional; conditions: MCF7, 48 h; in short: as §2
[15] = system: Mus musculus; assay: Acute toxicity in BALB/C mouse assessed as mortality at up to 300 mg/kg, ip after 15 days; assay type: organism-based; design: dose 300 mg/kg, route intraperitoneal; conditions: in vivo, 360 h; in short: as §4
[16] = system: Mus musculus; assay: Antiinflammatory activity in BALB/C mouse assessed as inhibition of carrageenan-induced paw edema at 20 mg/kg, ip administered 30 mins before carrageenan challenge measured before 48 hrs by plethysmometer; assay type: functional, organism-based; design: dose 20 mg/kg
In short: (§5)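 Balb/C mice, n = 8/group. Right hind paw basal volume measured by plethysmometer. Single ip dose in 0.9% saline vehicle, then carrageenan 2.5% injected intraplantar into the right hind footpad 30 min later. Edema taken as measured minus basal volume at 1.5, 3.0, 4.5, 6.0, 24, 48 and 72 h. Expressed as % inhibition vs vehicle ± standard deviation; ANOVA.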

[17] = system: Mus musculus; assay: Antiinflammatory activity in BALB/C mouse assessed as inhibition of carrageenan-induced paw edema at 100 mg/kg, ip administered 30 mins before carrageenan challenge measured after 3 to 4.5 hrs by plethysmometer; assay type: functional, organism-based; design: dose 100 mg/kg; in short: as §5
[18] = Antitumor activity against mouse EAC cells xenografted in BALB/C mouse assessed as reduction of tumor weight at 30 mg/kg, ip administered every 3 days measured on day 15 relative to control; assay type: functional; conditions: Ehrlich, route intraperitoneal; in short: as §3
[19] = Antitumor activity against mouse EAC cells xenografted in BALB/C mouse assessed as inhibition of tumor growth at 100 mg/kg, ip administered every 3 days measured on day 7 relative to control; assay type: functional; conditions: Ehrlich, route intraperitoneal; in short: as §1
[20] = Antitumor activity against mouse EAC cells xenografted in BALB/C mouse assessed as inhibition of tumor growth at 100 mg/kg, ip administered every 3 days measured on day 15 relative to control; assay type: functional; conditions: Ehrlich, route intraperitoneal; in short: as §1
[21] = Antitumor activity against mouse EAC cells xenografted in BALB/C mouse assessed as inhibition of tumor growth at 30 mg/kg, ip administered every 3 days measured on day 15 relative to control; assay type: functional; conditions: Ehrlich, route intraperitoneal; in short: as §1
[22] = system: Mus musculus; assay: Antiinflammatory activity in BALB/C mouse assessed as inhibition of carrageenan-induced paw edema at 100 mg/kg, ip administered 30 mins before carrageenan challenge measured before 72 hrs by plethysmometer; assay type: functional, organism-based; design: dose 100 mg/kg; in short: as §5
[23] = system: Mus musculus; assay: Antiinflammatory activity in BALB/C mouse assessed as inhibition of carrageenan-induced paw edema at 300 mg/kg, ip administered 30 mins before carrageenan challenge measured after 48 to 72 hrs by plethysmometer; assay type: functional, organism-based; design: dose 300 mg/kg; in short: as §5
[24] = Antitumor activity against mouse EAC cells xenografted in BALB/C mouse assessed as reduction of tumor weight at 300 mg/kg, ip administered every 3 days measured on day 15 relative to control; assay type: functional; conditions: Ehrlich, route intraperitoneal; in short: as §3
[25] = system: Mus musculus; assay: Antiinflammatory activity in BALB/C mouse assessed as inhibition of carrageenan-induced paw edema at 30 mg/kg, ip administered 30 mins before carrageenan challenge measured before 6 hrs by plethysmometer; assay type: functional, organism-based; design: dose 30 mg/kg; in short: as §5
[26] = Antitumor activity against mouse EAC cells xenografted in BALB/C mouse assessed as inhibition of tumor growth at 300 mg/kg, ip administered every 3 days measured on day 15 relative to control; assay type: functional; conditions: Ehrlich, route intraperitoneal; in short: as §1
[27] = system: Mus musculus; assay: Antiinflammatory activity in BALB/C mouse assessed as inhibition of carrageenan-induced paw edema at 100 mg/kg, ip administered 30 mins before carrageenan challenge measured before 6 hrs by plethysmometer; assay type: functional, organism-based; design: dose 100 mg/kg; in short: as §5
[28] = Antitumor activity against mouse EAC cells xenografted in BALB/C mouse assessed as inhibition of tumor growth at 30 mg/kg, ip administered every 3 days measured on day 7 relative to control; assay type: functional; conditions: Ehrlich, route intraperitoneal; in short: as §1
[29] = system: Mus musculus; assay: Acute toxicity in BALB/C mouse assessed as reduction of body weight at up to 300 mg/kg, ip after 15 days; assay type: organism-based; design: dose 300 mg/kg, route intraperitoneal; conditions: in vivo, 360 h; in short: as §4
[30] = system: Mus musculus; assay: Antiinflammatory activity in BALB/C mouse assessed as inhibition of carrageenan-induced paw edema at 100 mg/kg, ip administered 30 mins before carrageenan challenge measured before 24 hrs by plethysmometer; assay type: functional, organism-based; design: dose 100 mg/kg; in short: as §5
[31] = system: Mus musculus; assay: Antiinflammatory activity in BALB/C mouse assessed as inhibition of carrageenan-induced paw edema at 30 mg/kg, ip administered 30 mins before carrageenan challenge measured before 48 hrs by plethysmometer; assay type: functional, organism-based; design: dose 30 mg/kg; in short: as §5
[32] = Antitumor activity against mouse EAC cells xenografted in BALB/C mouse assessed as inhibition of tumor growth at 300 mg/kg, ip administered every 3 days measured on day 7 relative to control; assay type: functional; conditions: Ehrlich, route intraperitoneal; in short: as §1
[33] = Antitumor activity against mouse EAC cells xenografted in BALB/C mouse assessed as reduction of tumor weight at 100 mg/kg, ip administered every 3 days measured on day 15 relative to control; assay type: functional; conditions: Ehrlich, route intraperitoneal; in short: as §3

Row | SMILES | TGI [2] | TGI [4] | TGI [5] | TGI [6] | Activity [8] | TGI [9] | TGI [11] | TGI [12] | TGI [13] | TGI [14] | Activity [15] | inhibition [16] | further results
1 | O=C1C=CC[C@@H](/C=C/c2ccccc2)O1 | > 100 µM | 76.4 µM | 44.1 µM | 24 µM | Non-toxic | 24.1 µM | 28.7 µM | 57.6 µM | 11.5 µM | 77 µM | Non-toxic | – | inhibition in vivo at 50 mg/kg [1]: 48.7%; inhibition in vivo at 50 mg/kg [3]: 53.7%; inhibition in vivo at 50 mg/kg [7]: 39.7%; Activity [10]: Non-toxic
2 | CN1C(C(=O)Nc2ccccn2)=C(O)c2ccccc2S1(=O)=O | – | – | – | – | – | – | – | – | – | – | – | Active | –
3 | O=C1C=CCC(/C=C/c2ccccc2)O1 (racemic) | 18.8 µM | 23.2 µM | 36.4 µM | 18.2 µM | Non-toxic | 18.2 µM | 22.4 µM | 29.2 µM | 6.38 µM | 22.7 µM | Non-toxic | Active | inhibition [17]: Active; inhibition in vivo at 30 mg/kg [18]: 36.7%; inhibition in vivo at 100 mg/kg [19]: 41.7%; inhibition in vivo at 100 mg/kg [20]: 40.9%; inhibition in vivo at 30 mg/kg [21]: 48.5%; inhibition [22]: Active; inhibition [23]: Active; inhibition in vivo at 300 mg/kg [24]: 41.8%; inhibition [25]: inactive; inhibition in vivo at 300 mg/kg [26]: 66.7%; inhibition [27]: inactive; inhibition in vivo at 30 mg/kg [28]: 50%; Activity [29]: Non-toxic; inhibition [30]: Active; inhibition [31]: Active; inhibition in vivo at 300 mg/kg [32]: 35.7%; inhibition in vivo at 100 mg/kg [33]: 31.6%
